Source: PubChem
UCH37 DUB inh: blocks the human deubiquitinase UCH37; AID 588478; purified proteasome/UCH37, Ub-AMC cleavage fluorescence; 330,000 compounds, 0.33% hits; inhibition, % (no concentration beside the values);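 active = mean inhibition over replicate wells above about 20%, limit read from the data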
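Material: Human UCH37 enzyme supplied as purified proteasome complex | Schedule: 30 min preincubation with enzyme, 25 min cleavage at room temperature | Detection: AMC fluorescence 355/460 nm | Measure: % inhibition of Ub-AMC cleavage fluorescence | Controls: Wells without proteasome as full block, compound-free enzyme plus substrate as uninhibited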
NSD2 HMT inh: blocks human histone methyltransferase NSD2. inhibition, % at 12.5 µM. 310,000 compounds, 0.54% hits. O96028. NSD2 peptide methylation, AlphaScreen, 120 min; in the data active = inhibition above about 50%
LEDGF integ inh: blocks HIV-1 LEDGF/p75-dependent DNA integration; TR-FRET IN-LEDGF/p75 DNA integration, Eu/Cy5; inhibition, % at 3.7 µM; 370,000 compounds, 0.64% hits; AID 743269;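 active = inhibition above the screen-wide mean plus 3 SD, cut at about 13% in these data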;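 also: signal is the Cy5 over europium emission ratio at 671 and 618 nm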
TDP2 inh: blocks human TDP2 phosphodiesterase activity; O95551; recombinant TDP2, T5PNP hydrolysis, p-nitrophenol absorbance 415 nm; inhibition, % at 12.8 µM; 370,000 compounds, 0.34% hits; AID 720702;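 active = inhibition above the mean of all tested compounds plus 3 SD, set per campaign, cut at about 25% in these data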
Target sequence (O95551 whole entry, looked up): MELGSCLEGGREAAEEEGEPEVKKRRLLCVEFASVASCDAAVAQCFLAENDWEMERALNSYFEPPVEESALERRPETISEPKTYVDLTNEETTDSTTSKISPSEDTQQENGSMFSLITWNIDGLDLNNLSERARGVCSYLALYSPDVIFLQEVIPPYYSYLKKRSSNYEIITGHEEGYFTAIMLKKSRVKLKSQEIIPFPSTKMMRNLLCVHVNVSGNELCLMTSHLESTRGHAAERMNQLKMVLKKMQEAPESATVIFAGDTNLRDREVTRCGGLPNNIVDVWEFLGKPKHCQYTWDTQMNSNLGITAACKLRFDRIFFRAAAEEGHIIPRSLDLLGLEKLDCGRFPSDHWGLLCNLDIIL
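test system = human TDP2 enzyme | input = TDP2 enzyme at 120 nM final | medium = 50 mM Tris-HCl pH 7.5 with Mg2+, KCl, DTT, BSA | also added = T5PNP substrate, 5 mM | times = 2 h at 37 °C | technique = epi absorbance | benchmarks = high control without enzyme, low control DMSO plus TDP2 | replication = each compound tested once, singlicate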
CASP6 VEID inh: blocks human caspase-6 cleavage activity | P55212 | purified caspase-6, Z-VEID-R110 cleavage fluorescence | inhibition, % at 12.5 µM | 350,000 compounds, 0.53% hits | AID 686996;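 active = mean inhibition across replicates at least about 35%, with every replicate also reaching that limit, limit read from the data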
Target sequence (P55212 24-179 limits assumed): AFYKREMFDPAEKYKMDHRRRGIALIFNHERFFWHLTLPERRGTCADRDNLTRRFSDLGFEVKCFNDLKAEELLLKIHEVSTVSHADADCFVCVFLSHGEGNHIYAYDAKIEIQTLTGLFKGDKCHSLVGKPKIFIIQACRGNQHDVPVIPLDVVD
Target sequence (P55212 194-293 limits assumed): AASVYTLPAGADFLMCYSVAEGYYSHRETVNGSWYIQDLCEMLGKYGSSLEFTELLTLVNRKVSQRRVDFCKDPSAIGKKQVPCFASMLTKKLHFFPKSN
IN multimer act: activates HIV-1 integrase multimerization in LEDGF counter-screen. TR-FRET HIV-1 integrase multimerization, biochemical. activation, % at 7.7 µM. shares compounds with LEDGF integ inh. 2,000 compounds, 17% hits; in the data active = activation above about 8.9%
TR-FRET interf: counter-screen for LEDGF/p75 integration inhibitors: TR-FRET optical interference; shares compounds with LEDGF integ inh; AID 1053135; 2,000 tested, under 10 active; TR-FRET optical interference counterscreen, HIV-1 IN multimerization; inhibition, % at 7.7 µM;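 active = inhibition above the mean over all tested compounds plus 3 SD, which no compound reached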
IN-LEDGF confirm: confirmation of HIV-1 LEDGF/p75-dependent integration inhibitors; shares compounds with LEDGF integ inh; TR-FRET LEDGF/p75-dependent HIV-1 integration, biochemical; inhibition, % at 3.7 µM; 2,000 compounds, 36% hits; in the data active = inhibition above about 14%
Hits are given with their value; - = inactive; . = not tested or not shown. An excerpt weighted towards active compounds, which were near 1.3% of everything screened.

SMILES	UCH37 DUB inh	NSD2 HMT inh	LEDGF integ inh	TDP2 inh	CASP6 VEID inh	IN multimer act	TR-FRET interf	IN-LEDGF confirm
COc1cc(C(=O)NCC(=O)NN=C(C)c2ccc3c(c2)CCCC3)cc(OC)c1OC	-	.	.	.	.	.	.	.
CN1CCN(S(=O)(=O)c2cccc(C(=O)N3CCN(c4ccccc4F)CC3)c2)CC1	-	-	26	-	-	-	-	-
CCN1CCN(C(c2ccccc2)c2nnnn2Cc2ccc3c(c2)OCO3)CC1 (configuration not stated)	-	-	25	-	-	-	-	-
COC(=O)C(C(C)=O)C1=CC(=NS(=O)(=O)c2ccc(C)cc2)c2ccccc2C1=O (configuration not stated)	-	.	.	.	.	.	.	.
CC1(C)CC(N=C2C([N+](=O)[O-])=CC=C3C2=NC2(CCCCC2)N3O)CC(C)(C)N1	-	-	26.1	-	-	-	-	-
CC(=O)Nc1nc2cc(N)ccc2s1	-	.	-	-	.	.	.	.
O=C(NC(Cc1ccccc1)C(=O)O)/C(=C\c1ccco1)NC(=O)c1ccc(Br)cc1 (configuration not stated)	-	-	22	-	.	-	-	-
CCCN(CC1CC1)C(=S)NC(=O)c1cc(Br)ccc1Cl	-	-	16.6	-	-	-	-	-
CCN1CCN(C(c2ccc(OC)cc2)c2nnnn2Cc2ccc3c(c2)OCO3)CC1 (configuration not stated)	-	-	-	-	-	.	.	.
COc1ccc2c(c1)CCCC21NC(=O)NC1=O (configuration not stated)	-	-	-	-	.	.	.	.
COc1cc(NC(=O)CN2CCCCCC2)cc(OC)c1	-	-	19	-	.	-	-	-
CCOc1ccc(S(=O)(=O)NN=C(C)c2ccc3c(c2)OCO3)cc1	-	.	.	.	.	.	.	.
COc1cc(O)c(C=NNC(=O)c2ccncc2)c(OC)c1[N+](=O)[O-]	-	.	.	.	.	.	.	.
CC(C(O)=C(C#N)c1nc2ccccc2n1C)N1C(=O)c2ccccc2C1=O (configuration not stated)	-	.	.	.	.	.	.	.
COc1ccc2[nH]c3c(NCCN(C(C)C)C(C)C)ncnc3c2c1	-	-	-	-	.	.	.	.
COCCN(CCOC)Cc1c(O)ccc2c1O/C(=C\c1ccc(C)o1)C2=O	-	-	40	-	-	13	-	14
CC(=O)N1CCN(C(=O)c2cccc(S(=O)(=O)N3CCN(c4ccccc4)CC3)c2)CC1	-	-	-	-	-	.	.	.
CC(=NNC(=O)c1ccc(Cl)cc1)c1ccc(N2CCOCC2)cc1	-	.	.	.	.	.	.	.
COC/C=C/C1=CC2=CC(=O)C(C)(OC(=O)c3cnc4ccccc4n3)C(=O)C2=CN1Cc1ccccc1 (configuration not stated)	-	.	15	-	-	-	-	-
COc1ccc(C(C)=NNc2nc(-c3ccc(Cl)cc3)cc(C(F)(F)F)n2)cc1OC	-	.	.	.	.	.	.	.
ON=Cc1ccc(-c2ccccc2)o1	-	.	.	.	.	.	.	.
COc1ccc2cc(C=NNC(=O)CN(c3ccccc3C)S(=O)(=O)c3ccccc3)c(Cl)nc2c1	-	.	.	.	.	.	.	.
COc1ccc(-n2nc(C(=O)O)cc2-c2ccccc2)cc1	-	-	29	-	-	-	-	-
CC(C)(C)OC(=O)N1CCC[C@H]1C(=O)NN=Cc1ccc2nccnc2c1	-	.	.	.	.	.	.	.
COC(=O)c1ccc(C=NNC(=O)CC(=O)NCC(C)C)cc1	-	.	.	.	.	.	.	.
SMILES	UCH37 DUB inh	NSD2 HMT inh	LEDGF integ inh	TDP2 inh	CASP6 VEID inh	IN multimer act	TR-FRET interf	IN-LEDGF confirm
Oc1cccc(CN2CCOCC2)c1O	-	-	78.2	-	-	11.1	-	34.7
CC(=O)Oc1ccc(/C=C2/C(=O)N(c3ccccc3)N=C2C)cc1	.	-	51	71	-	-	-	-
COc1ccc(CN(C)C(=O)CCNS(=O)(=O)c2ccccc2)c(OC)c1	.	-	23	-	-	-	-	-
CCOC(=O)c1cnc2c(ccc3ccccc32)c1N	-	-	59.6	-	-	-	-	-
CC1=NN(c2ccccc2)C(=O)/C1=C/c1cccc(C)c1	.	-	16	79	-	-	-	-
O=C(Nc1ccc(C(=O)O)cc1)/C(=C\c1ccco1)NC(=O)c1ccc(Br)cc1	.	-	14	-	-	-	-	-
COc1cc(OC)c(C(=O)O/N=C(\N)c2cccc(C)c2)cc1OC	-	-	17	-	-	-	-	-
Nc1nc(-c2ccccc2)cn1N=Cc1ccccc1	-	.	.	.	.	.	.	.
Cc1nc(Cl)c(C(=O)NCCc2ccccc2)c(C)c1[N+](=O)[O-]	-	-	-	-	-	.	.	.
Cc1ccc2nc3c(cc(S(=O)(=O)c4ccccc4)c(=N)n3Cc3ccco3)c(=O)n2c1	-	-	18.4	-	-	-	-	-
C/C(=N\NC(=O)c1ccccc1[N+](=O)[O-])c1ccc(Br)s1	.	-	59	-	-	-	-	-
Cc1cccnc1NC(=O)CSc1ncnc2sc(C)c(C)c12	.	-	-	-	-	.	.	.
CC(=O)Nc1ccc(C(C)=NNS(=O)(=O)c2ccccc2)cc1	-	.	.	.	.	.	.	.
O=Cc1cccc(OC(=O)/C=C/c2ccco2)c1	-	-	16	-	87	11	-	36
COc1ccc(NC(=O)c2[nH]c(C)c(C(C)=O)c2C)cc1Cl	-	-	-	-	.	.	.	.
CCOC(=O)C(CC)C(C)=NNC(=O)CCC(=O)Nc1ccc(Cl)cc1Cl (configuration not stated)	-	.	.	.	.	.	.	.
Cc1cc(=O)[nH]c(-n2[nH]c(C)cc2=O)n1	-	-	-	-	.	.	.	.
Cn1nnc(NC(=O)c2ccc([N+](=O)[O-])cc2Cl)n1	-	-	51	-	-	-	-	-
CCOc1ccc(Cc2c(C)[nH]c3ccc(C(=O)O)cc3c2=S)cc1	-	-	14	-	-	-	-	-
O=C(NC1CCCCCC1)c1cccnc1Sc1ccccc1	-	-	24.0	-	-	-	-	-
COc1ccc(CCNC(=O)CC(=O)NN=Cc2ccc(C(=O)O)cc2)cc1OC	-	.	.	.	.	.	.	.
CSc1ncccc1C(=O)N1CCCC(C(=O)c2ccc3ccccc3c2)C1 (configuration not stated)	-	-	15	-	-	-	-	-
O=c1/c(=C/c2ccco2)sc2n1CN(c1ccccc1)CN=2	.	-	17.4	-	.	-	-	-
CCCCc1cc(=O)oc2cc(OC3CCCCC3=O)ccc12 (configuration not stated)	-	-	18.2	-	-	-	-	-
O=C(NC12CC3CC(CC(C3)C1)C2)N1CCN(c2ccccn2)CC1	-	-	49.4	-	-	-	-	-
